Drawing on ChEMBL document CHEMBL2434867, “Synthesis and antioxidant activity of novel Mannich base of 1,3,4-oxadiazole derivatives possessing 1,4-benzodioxan” (Bioorg Med Chem, 2013), this text covers Activity, inhibition and IC50 for 35 molecules.

Calls of active or inactive are those of the source. No cut-off for these calls is given here.

Common to all, as to assay type: functional
Test [1] is described as follows: Antioxidant activity against AAPH-induced DNA breakage in Escherichia coli pBR322 at 100 uM after 1 hr using ethidium bromide staining by agarose gel electrophoresis analysis. The essentials:
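Plasmid pBR322 DNA (4 µg/mL final) exposed to AAPH (4 mM final) in phosphate buffer (8.1 mM Na₂HPO₄, 1.9 mM NaH₂PO₄, 10.0 mM EDTA), 25 µL total; samples and Trolox standard added at 100 µM in DMSO; 37 °C, 1 h. Strand breakage resolved on 1% agarose gel in Tris-acetate-EDTA, 60 V, 100 min.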

Another test relates to Liver. Nature of the test: Antioxidant activity in KM mouse liver microsomes assessed as inhibition of lipid peroxidation after 60 mins. The conditions noted are these: for inhibition: Microsome; for IC50: 1 h. Summed up: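 Liver microsomes from adult male KM mice (8–12 weeks), protein by Bradford, used at 0.67 mg protein/mL with compounds at varying concentrations, 10 mM FeSO₄ and 0.1 mM ascorbic acid in 0.2 M potassium phosphate pH 7.4; 37 °C, 60 min. Stopped with 20% TCA plus 0.67% TBA, heated 100 °C 15 min, centrifuged; MDA-TBA read at 535 nm.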
(In general: Liver microsomes are a subcellular fraction often used to study metabolism.)

Test [2] in a line: Antioxidant activity assessed as ferric ion reducing activity using ferric-TPTZ by measuring concentration of compound with antioxidant capacity equivalent to ferrous sulfate at 0.5 mmol/L by FRAP assay.
Test [3] is described as follows: Antioxidant activity assessed as ABTS radical scavenging activity after 6 mins.
The test system of test [4] is Radical scavenging activity. As to the kind of experiment: Antioxidant activity assessed as DPPH free radical scavenging activity after 30 mins by spectrophotometric analysis. The essentials:
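Serial dilutions of compound (100 to 3.125 µg/mL) mixed 1:1 with 0.2 mmol/L DPPH in ethanol; ethanol blank, BHT control. A515 read after 0.5 h at 25 °C; IC50 = concentration giving 50% DPPH scavenging; three replicates, mean ± SD.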

Turning to `Cc1ccccc1NCn1nc(-c2ccc3c(c2)OCCO3)oc1=S`, the result in test [1] was Active. Further, the inhibition result with Liver is “Active”. Further, the Activity in test [2] was 292 µM. For the same molecule, the IC50 in test [3] came out at 3.45 µM; in test [4], 36.3 µM.
As for `CCCCCCCCCCCCCCCCNCn1nc(-c2ccc3c(c2)OCCO3)oc1=S`, in test [2], the Activity is greater than 1000 µM. In addition, the values for the IC50 in test [3] and in test [4] were 22.9 µM and 108 µM, respectively.
On to `Fc1ccc(NCn2nc(-c3ccc4c(c3)OCCO4)oc2=S)cc1`, for which the Activity in test [2] stood at 300 µM. Further, the figures for the IC50 in test [3] and in test [4] were 6.48 µM and 29.3 µM, respectively.
Consider `Fc1cc(NCn2nc(-c3ccc4c(c3)OCCO4)oc2=S)cc(F)c1F`, for which the result in test [1] was Active. Moreover, the IC50 came to 110 µM with Liver, 2.92 µM in test [3] and 19.6 µM in test [4]. Also, in test [2], the Activity was determined as 240 µM.
Regarding `Cc1c(C)c2c(c(C)c1O)CCC(C)(C(=O)O)O2` (stereo not given) [TROLOX], the IC50 in the test on Liver came to 183 µM; in test [3], 6.19 µM; in test [4], 30.2 µM. In test [2], the Activity was 294 µM.
Consider `S=c1[nH]nc(-c2ccccc2)o1`, for which the Activity in test [2] is greater than 1000 µM. Besides, the IC50 is 10.9 µM in test [3] and 89.8 µM in test [4].
As to `O=[N+]([O-])c1cccc(NCn2nc(-c3ccc4c(c3)OCCO4)oc2=S)c1`, the outcome in test [1] was Active. In addition, the inhibition result in the test with Liver was “Active”. Moreover, the Activity in test [2] is greater than 1000 µM. Also, the IC50 in test [3] is 8.87 µM; in test [4] it was 38.3 µM.
With `S=c1oc(-c2ccc3c(c2)OCCO3)nn1CNc1ccc(Cl)cc1Cl`, in test [2], the Activity amounted to 593 µM. In addition, the IC50 was determined as 8.71 µM in test [3] and 43.5 µM in test [4].
With `S=c1oc(-c2ccc3c(c2)OCCO3)nn1CNc1ccccc1Cl`, the Activity in test [2] amounted to 532 µM. In addition, the IC50 was 7.23 µM in test [3] and 30.5 µM in test [4].
In the same order, the values of `S=c1oc(-c2ccc3c(c2)OCCO3)nn1CNc1cccc(Cl)c1` are 846 µM, 6.22 µM and 22.8 µM.
Take `O=[N+]([O-])c1ccc(NCn2nc(-c3ccc4c(c3)OCCO4)oc2=S)cc1`: the Activity in test [2] was greater than 1000 µM. The IC50 in test [3] amounted to 9.95 µM; in test [4] it was 47.8 µM.
Regarding `S=c1oc(-c2ccc3c(c2)OCCO3)nn1CNc1ccccc1Br`, the Activity in test [2] came to 440 µM. For the same molecule, the results for the IC50 in test [3] and in test [4] were 12.7 µM and 36.1 µM, respectively.
In the case of `S=c1oc(-c2ccc3c(c2)OCCO3)nn1CNC1CCCCC1`, in test [2], the Activity is greater than 1000 µM. The IC50 in test [3] was 18.4 µM; in test [4] it was 94.4 µM.
The corresponding values for `COC(=O)c1ccc2c(c1)OCCO2` are greater than 1000 µM, 13.8 µM and 87.4 µM.
`S=c1oc(-c2ccc3c(c2)OCCO3)nn1CNc1ccc(Br)cc1Br`: in test [2], the Activity is greater than 1000 µM. For the same molecule, the IC50 in test [3] is 6.41 µM; in test [4], 35.9 µM.
Turning to `FC(F)(F)c1cccc(NCn2nc(-c3ccc4c(c3)OCCO4)oc2=S)c1`, the Activity in test [2] was greater than 1000 µM. The IC50 in test [3] was found to be 7.62 µM; in test [4], 35.5 µM.
Regarding `O=[N+]([O-])c1ccc(NCn2nc(-c3ccc4c(c3)OCCO4)oc2=S)c(Cl)c1`, in test [1], the outcome was Active. For the same molecule, the inhibition entry with Liver was “Active”. The Activity in test [2] is greater than 1000 µM. Moreover, the results for the IC50 in test [3] and in test [4] were 8.66 µM and 83.4 µM, respectively.
As to `Fc1ccccc1NCn1nc(-c2ccc3c(c2)OCCO3)oc1=S`, in test [2], the Activity was determined as 522 µM. Moreover, the IC50 in test [3] is 6.39 µM; in test [4], 37.3 µM.
On to `O=[N+]([O-])c1ccccc1NCn1nc(-c2ccc3c(c2)OCCO3)oc1=S`, for which the result in test [1] was Active. Moreover, in the test on Liver, the inhibition entry is “Active”. The Activity in test [2] was greater than 1000 µM. Moreover, the IC50 in test [3] was 10.9 µM; in test [4], 47.8 µM.
As to `S=c1oc(-c2ccc3c(c2)OCCO3)nn1CNc1ccccc1`, the result in test [1] was Active. Also, in the test on Liver, the inhibition result was “Active”. In test [2], the Activity amounted to 735 µM. Besides, the IC50 in test [3] came to 5.14 µM; in test [4], 32.6 µM.
Take `S=c1oc(-c2ccc3c(c2)OCCO3)nn1CNc1cccc(Br)c1`: the Activity in test [2] was greater than 1000 µM. The IC50 in test [3] is 10.8 µM; in test [4], 51 µM.
With `FC(F)(F)c1cc(NCn2nc(-c3ccc4c(c3)OCCO4)oc2=S)cc(C(F)(F)F)c1`, in test [2], the Activity was greater than 1000 µM. In addition, the figures for the IC50 in test [3] and in test [4] were 9.32 µM and 89.3 µM, respectively.
Take `S=c1oc(-c2ccc3c(c2)OCCO3)nn1CNc1ccc(Br)cc1`: in test [2], the Activity came out at 531 µM. For the same molecule, the IC50 came to 14.7 µM in test [3] and 71.3 µM in test [4].
As to `S=c1oc(-c2ccc3c(c2)OCCO3)nn1CNc1ccc(Cl)c(Cl)c1`, the Activity in test [2] stood at 763 µM. Further, the results for the IC50 in test [3] and in test [4] were 6.84 µM and 36.2 µM, respectively.
As to `FC(F)(F)c1ccccc1NCn1nc(-c2ccc3c(c2)OCCO3)oc1=S`, the Activity in test [2] is greater than 1000 µM. For the same molecule, the IC50 in test [3] came out at 9.22 µM; in test [4], 68.3 µM.
On to `COc1ccccc1NCn1nc(-c2ccc3c(c2)OCCO3)oc1=S`, for which the Activity in test [2] amounted to 335 µM. Further, the IC50 in test [3] was 6.3 µM; in test [4] it was 28.6 µM.
In the same order, the values of `S=c1oc(-c2ccc3c(c2)OCCO3)nn1CNc1cc(Cl)ccc1Cl` are 899 µM, 5.42 µM and 35.1 µM.
The corresponding values for `CCOc1ccccc1NCn1nc(-c2ccc3c(c2)OCCO3)oc1=S` are 422 µM, 5.28 µM and 22.4 µM.
Regarding `Cc1ccc(NCn2nc(-c3ccc4c(c3)OCCO4)oc2=S)cc1`, in test [2], the Activity stood at 434 µM. Also, the IC50 in test [3] worked out at 5.7 µM; in test [4], 25.2 µM.
As to `Fc1cccc(F)c1NCn1nc(-c2ccc3c(c2)OCCO3)oc1=S`, in test [1], the result was Active. The inhibition entry in the test on Liver was “Active”. Besides, the Activity in test [2] amounted to 268 µM. Moreover, the results for the IC50 in test [3] and in test [4] were 3.32 µM and 21.8 µM, respectively.
With `S=c1oc(-c2ccc3c(c2)OCCO3)nn1CNc1ccc(Cl)cc1`, the Activity in test [2] turned out to be 584 µM. The 50% inhibitory concentration (IC50) in test [3] turned out to be 7.27 µM; in test [4] it was 31.3 µM.
In the same order, the values of `Cc1cc(C(C)(C)C)c(O)c(C(C)(C)C)c1` [BUTYLATED HYDROXYTOLUENE] are 546 µM, 7.57 µM and 43.8 µM.
As for `COc1ccc(NCn2nc(-c3ccc4c(c3)OCCO4)oc2=S)cc1`, the Activity in test [2] amounted to 493 µM. Further, the IC50 amounted to 5.83 µM in test [3] and 31.8 µM in test [4].
The corresponding values for `Fc1cccc(NCn2nc(-c3ccc4c(c3)OCCO4)oc2=S)c1` are 398 µM, 6.62 µM and 35.6 µM.
For the molecule `S=c1[nH]nc(-c2ccc3c(c2)OCCO3)o1`, in test [2], the Activity was 612 µM. Moreover, the IC50 was found to be 10.6 µM in test [3] and 63.9 µM in test [4].

As a reminder, the IC50 is the concentration needed to halve the response being measured.
